Laboratory results from ChEMBL document CHEMBL1158351, “Studies on chemical structure modification and biology of a natural product, gambogic acid (I): Synthesis and biological evaluation of oxidized analogues of gambogic acid” (Eur J Med Chem, 2009).
The source made the active and inactive calls. The calls are words filed in the database; no cut-off is given here.

Tests used:
HT-29 = test: Cytotoxicity against human HT-29 cells after 48 hrs by MTT assay; type: functional, cell-based; conditions: HT-29, 48 h
How it was run: (§1)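 Cells in RPMI-1640 with 10% heat-inactivated calf serum, penicillin/streptomycin, 5% CO2, 37 °C. Seeded at 5×10³ per well and exposed to six concentrations of 0.01–1000 for 48 h. Then 0.5% MTT for 4 h at 37 °C, formazan dissolved in DMSO, absorbance read at 570 nm. Inhibition calculated as (1 − treated/control absorbance)×100. IC50 is the concentration giving 50% inhibition; mean ± SD of three observations.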

A549 = test: Cytotoxicity against human A549 cells after 48 hrs by MTT assay; type: functional, cell-based; conditions: A549, 48 h; how it was run: as §1
Bel-7402 = test: Cytotoxicity against human Bel7402 cells after 48 hrs by MTT assay; type: functional, cell-based; conditions: Bel-7402, 48 h; how it was run: as §1
BGC-823 = test: Cytotoxicity against human BGC823 cells after 48 hrs by MTT assay; type: functional, cell-based; conditions: BGC-823, 48 h; how it was run: as §1
SK-OV-3 = test: Cytotoxicity against human SKOV3 cells after 48 hrs by MTT assay; type: functional, cell-based; conditions: SK-OV-3, 48 h; how it was run: as §1
HepG2 [1] = test: Induction of early apoptosis in human HepG2 cells assessed as presence of congregated chromatin and nucleolus pyknosis at 2 uM after 18 hrs using AOEB staining by fluorescence microscopy; type: functional, cell-based
How it was run: (§2)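 HepG2 cells treated for 18 h, fixed in 4% paraformaldehyde for 20 min, and permeabilized in 0.1% Triton for 20 min. Stained with acridine orange/ethidium bromide in PBS for 5 min. Viewed by fluorescence microscopy at 490 nm excitation. Green AO with condensed chromatin scored as early apoptotic; uniform red EB scored as dead.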

HepG2 [2] = test: Induction of apoptosis in human HepG2 cells assessed late apoptotic cells at 1 uM after 20 hrs using FITC-conjugated annexin V and propidium iodide staining by FACS analysis; type: functional
How it was run: (§3)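 HepG2 cells in flasks treated for 20 h, then 1×10⁶ cells harvested, washed and resuspended in PBS. Stained with FITC-Annexin V and PI kit per kit instructions and analysed by flow cytometry. Quadrants: Annexin−/PI− viable, Annexin+/PI− early apoptotic, upper right necrotic/late apoptotic.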

HepG2 [3] = test: Induction of apoptosis in human HepG2 cells assessed as morphological changes at 3 uM after 20 hrs using DAPI staining by fluorescence microscopy; type: functional, cell-based
How it was run: (§4)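 Mid-log HepG2 cultures in RPMI-1640 treated for 20 h, then morphology checked by inverted light microscopy. Floating and attached cells collected with EDTA/trypsin, fixed in ice-cold 4% paraformaldehyde for 20 min, and permeabilized with 0.3% Triton X-100. Stained with DAPI and viewed by fluorescence microscopy at 340 nm excitation.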

HepG2 [4] = test: Induction of apoptosis in human HepG2 cells assessed as inhibition of cell viability after 24 hrs by MTT assay; type: functional, cell-based
How it was run: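 Medium then removed and MTT added; after 4 h the supernatant was discarded and DMSO added. Absorbance read at 570 nm. Mean ± SD, n = 3; IC50 calculated from the concentration–response.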

HepG2 [5] = test: Induction of apoptosis in human HepG2 cells assessed viable cells at 6 uM after 20 hrs using FITC-conjugated annexin V and propidium iodide staining by FACS analysis; type: functional; how it was run: as §3
HepG2 [6] = test: Induction of apoptosis in human HepG2 cells assessed viable cells at 1 uM after 20 hrs using FITC-conjugated annexin V and propidium iodide staining by FACS analysis; type: functional; how it was run: as §3
HepG2 [7] = test: Induction of apoptosis in human HepG2 cells assessed early apoptotic cells at 1 uM after 20 hrs using FITC-conjugated annexin V and propidium iodide staining by FACS analysis; type: functional; how it was run: as §3
HepG2 [8] = test: Induction of apoptosis in human HepG2 cells assessed as decrease in Bcl-2 protein expression at 1 uM after 20 hrs by SDS-PAGE; type: functional, cell-based
How it was run: (§5)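 HepG2 cells treated for 20 h, then lysed in Tris-Cl pH 6.8 buffer with 4% SDS, 20% glycerol, 200 mM β-mercaptoethanol, PMSF and aprotinin. Protein measured by Bradford at 595 nm and resolved on 10% SDS-PAGE, then transferred to PVDF membrane. Probed overnight at 4 °C with anti-Bcl-2, anti-Bax and anti-actin primaries, then 1 h with IRDye800 secondaries. Bcl-2/Bax ratio derived from band quantitation.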

HepG2 [9] = test: Induction of apoptosis in human HepG2 cells assessed as morphological changes at 2 uM after 20 hrs using DAPI staining by fluorescence microscopy; type: functional, cell-based; how it was run: as §4
HepG2 [10] = test: Induction of apoptosis in human HepG2 cells assessed as ratio of Bcl-2 to Bax protein expression at 2 uM after 20 hrs by SDS-PAGE; type: functional; how it was run: as §5
HepG2 [11] = test: Induction of apoptosis in human HepG2 cells assessed nonviable necrotic cells at 2 uM after 20 hrs using FITC-conjugated annexin V and propidium iodide staining by FACS analysis; type: functional; how it was run: as §3
HepG2 [12] = test: Induction of apoptosis in human HepG2 cells assessed early apoptotic cells at 6 uM after 20 hrs using FITC-conjugated annexin V and propidium iodide staining by FACS analysis; type: functional; how it was run: as §3
HepG2 [13] = test: Induction of apoptosis in human HepG2 cells assessed nonviable necrotic cells at 1 uM after 20 hrs using FITC-conjugated annexin V and propidium iodide staining by FACS analysis; type: functional; how it was run: as §3
HepG2 [14] = test: Induction of apoptosis in human HepG2 cells assessed early apoptotic cells at 2 uM after 20 hrs using FITC-conjugated annexin V and propidium iodide staining by FACS analysis; type: functional; how it was run: as §3
HepG2 [15] = test: Induction of early apoptosis in human HepG2 cells assessed as presence of congregated chromatin and nucleolus pyknosis at 1 uM after 18 hrs using AOEB staining by fluorescence microscopy; type: functional, cell-based; how it was run: as §2
HepG2 [16] = test: Induction of apoptosis in human HepG2 cells assessed late apoptotic cells at 6 uM after 20 hrs using FITC-conjugated annexin V and propidium iodide staining by FACS analysis; type: functional; how it was run: as §3
HepG2 [17] = test: Induction of apoptosis in human HepG2 cells assessed as morphological changes at 1 uM after 20 hrs using DAPI staining by fluorescence microscopy; type: functional, cell-based; how it was run: as §4
HepG2 [18] = test: Induction of apoptosis in human HepG2 cells assessed as ratio of Bcl-2 to Bax protein expression at 6 uM after 20 hrs by SDS-PAGE; type: functional; how it was run: as §5
HepG2 [19] = test: Induction of apoptosis in human HepG2 cells assessed late apoptotic cells at 2 uM after 20 hrs using FITC-conjugated annexin V and propidium iodide staining by FACS analysis; type: functional; how it was run: as §3
HepG2 [20] = test: Induction of apoptosis in human HepG2 cells assessed viable cells at 2 uM after 20 hrs using FITC-conjugated annexin V and propidium iodide staining by FACS analysis; type: functional; how it was run: as §3
HepG2 [21] = test: Induction of early apoptosis in human HepG2 cells assessed as presence of congregated chromatin and nucleolus pyknosis at 3 uM after 18 hrs using AOEB staining by fluorescence microscopy; type: functional, cell-based; how it was run: as §2
HepG2 [22] = test: Induction of apoptosis in human HepG2 cells assessed nonviable necrotic cells at 6 uM after 20 hrs using FITC-conjugated annexin V and propidium iodide staining by FACS analysis; type: functional; how it was run: as §3
HepG2 [23] = test: Induction of apoptosis in human HepG2 cells assessed as ratio of Bcl-2 to Bax protein expression at 1 uM after 20 hrs by SDS-PAGE; type: functional; how it was run: as §5
HepG2 [24] = test: Induction of apoptosis in human HepG2 cells assessed as decrease in Bcl-2 protein expression at 6 uM after 20 hrs by SDS-PAGE; type: functional, cell-based; how it was run: as §5
HepG2 [25] = test: Induction of apoptosis in human HepG2 cells assessed as decrease in Bcl-2 protein expression at 2 uM after 20 hrs by SDS-PAGE; type: functional, cell-based; how it was run: as §5

`COC(=O)/C(C)=C\C[C@@]12OC(C)(C)[C@@H]3C[C@@H](C=C4C(=O)c5c(OC)c6c(c(CC=C(C)C)c5O[C@]431)O[C@](C)(CC[C@H](O)C(C)(C)O)C=C6)C2=O` was tested, and the IC50 (HT-29) was 3.75 µM, the IC50 (A549) was 5.86 µM and the IC50 (Bel-7402) was 3.65 µM. It also gave an IC50 (BGC-823) of 3.46 µM and an IC50 (SK-OV-3) of 3.23 µM.

With `CC(C)=CCC[C@]1(C)C=Cc2c(O)c3c(c(CC=C(C)C)c2O1)O[C@]12[C@H]4C[C@H](C(=O)[C@]1(C/C=C(/C)C(=O)O)OC4(C)C)C(O)C2(O)C3=O` (stereo partly specified) the IC50 (HT-29) was 34.7 µM, the IC50 (A549) was 74.2 µM and the IC50 (Bel-7402) was 33.1 µM. For the same molecule, the IC50 (BGC-823) was 29.9 µM and the IC50 (SK-OV-3) was 6 µM.

`COC(=O)/C(C)=C\C[C@@]12OC(C)(C)[C@@H]3C[C@@H](C=C4C(=O)c5c(OC)c6c(c(CC=C(C)C)c5O[C@]431)O[C@](C)(CC/C=C(\C)CO)C=C6)C2=O` was tested, and the Activity (HepG2 [1]) was “Active”, the IC50 (HT-29) was 0.89 µM and the Activity (HepG2 [2]) was 3.5%. For the same molecule, the Activity (HepG2 [3]) was “Active”, the Activity (HepG2 [4]) was “Dose-dependent effect” and the IC50 (HepG2 [4]; HepG2, 24 h) was 2.35 µM. The IC50 (A549) was 4.38 µM, the Activity (HepG2 [5]) was 72.7% and the Activity (HepG2 [6]) was 92.3%. For the same molecule, the IC50 (Bel-7402) was 0.96 µM, the IC50 (BGC-823) was 0.84 µM and the Activity (HepG2 [7]) was 4%. The Activity (HepG2 [8]) was “Active”, the Activity (HepG2 [9]) was “Active” and the Ratio (HepG2 [10]) was 0.478. It also gave an Activity (HepG2 [11]) of 0.2%, an Activity (HepG2 [12]) of 12.9% and an Activity (HepG2 [13]) of 0.2%. The Activity (HepG2 [14]) was 5%, the Activity (HepG2 [15]) was “Active” and the Activity (HepG2 [16]) was 13.5%. For the same molecule, the Activity (HepG2 [17]) was “Active”, the Ratio (HepG2 [18]) was 0.251 and the Activity (HepG2 [19]) was 2.5%. For the same molecule, the Activity (HepG2 [20]) was 92.3%, the Activity (HepG2 [21]) was “Active” and the Activity (HepG2 [22]) was 0.9%. For the same molecule, the Ratio (HepG2 [23]) was 0.476, the Activity (HepG2 [24]) was “Active” and the IC50 (SK-OV-3) was 1.28 µM. For the same molecule, the Activity (HepG2 [25]) was “Active”.

For `CC(C)=CCC[C@]1(C)C=Cc2c(O)c3c(c(CC=C(C)C)c2O1)O[C@]12C(=C[C@@H]4C[C@H]1C(C)(C)O[C@@]2(C/C=C(/C)C(=O)O)C4=O)C3=O` [GAMBOGIC ACID], the IC50 (HT-29) was 5.61 µM, the IC50 (A549) was 5.81 µM and the IC50 (Bel-7402) was 3.31 µM. For the same molecule, the IC50 (BGC-823) was 4.51 µM and the IC50 (SK-OV-3) was 3.06 µM.

In the case of `COC(=O)/C(C)=C\C[C@@]12OC(C)(C)[C@@H]3C[C@@H](C=C4C(=O)c5c(OC)c6c(c(CC=C(C)C)c5O[C@]431)O[C@](C)(CC/C=C(\C)COC(C)=O)C=C6)C2=O`, the IC50 (HT-29) is reported as 2.41 µM, the IC50 (A549) is reported as 5.25 µM and the IC50 (Bel-7402) is reported as 3.6 µM. The IC50 (BGC-823) was 1.42 µM and the IC50 (SK-OV-3) was 15.8 µM.

`COC(=O)/C(C)=C\C[C@@]12OC(C)(C)[C@@H]3C[C@@H](C=C4C(=O)c5c(OC)c6c(c(CC7OC7(C)C)c5O[C@]431)O[C@](C)(CCC1OC1(C)C)C=C6)C2=O` (stereo partly specified) showed an IC50 (HT-29) of 1.86 µM, an IC50 (A549) of 3.61 µM and an IC50 (Bel-7402) of 1.66 µM. For the same molecule, the IC50 (BGC-823) was 3.21 µM and the IC50 (SK-OV-3) was 1.8 µM.
